Experimental data published in ChEMBL document CHEMBL1157475, “Selective influence on contextual memory: physiochemical properties associated with selectivity of benzodiazepine ligands at GABAA receptors containing the alpha5 subunit” (J Med Chem, 2008).
pEC50, pKi: −log10 of the molar value. Calls of active or inactive are those of the source. The calls are words filed in the database; no cut-off is given here.

Columns and labels:
Mus musculus [1] = test: Impairment of contextual memory in C57BL/6J mouse at 30 mg/kg, ip; assay type: functional, organism-based; design: dose 30 mg/kg
Procedure, shortened: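 Male C57Bl/6 mice aged 7–12 weeks, given an ip injection in 0.9% saline containing 2.5% encapsin, 20 min before training. Training was 4 min in the chamber, then three 33 s tones (85 dB, 2.9 kHz), each ending in a 0.75 mA shock for 3 s, 1 min apart. Twenty-four hours later, freezing was scored during a 4 min context test without shock.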

Mus musculus [2] = test: Effect on spontaneous locomotor activity in C57BL/6J mouse at 30 mg/kg, ip by automated assessment; assay type: functional; settings: route intraperitoneal
Procedure, shortened: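 Male C57Bl/6 mice given 30 mg/kg ip, compared with vehicle-injected mice. Spontaneous locomotor activity was recorded automatically over a 40 min observation period after injection.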

[3] = biological target: T1, Gamma-aminobutyric acid receptor subunit alpha-3 (Homo sapiens, UniProt P18507+P28472+P34903); test: Binding affinity to GABAA alpha-3-beta-3-gamma-2 receptor
T1 sequence (P34903 whole entry): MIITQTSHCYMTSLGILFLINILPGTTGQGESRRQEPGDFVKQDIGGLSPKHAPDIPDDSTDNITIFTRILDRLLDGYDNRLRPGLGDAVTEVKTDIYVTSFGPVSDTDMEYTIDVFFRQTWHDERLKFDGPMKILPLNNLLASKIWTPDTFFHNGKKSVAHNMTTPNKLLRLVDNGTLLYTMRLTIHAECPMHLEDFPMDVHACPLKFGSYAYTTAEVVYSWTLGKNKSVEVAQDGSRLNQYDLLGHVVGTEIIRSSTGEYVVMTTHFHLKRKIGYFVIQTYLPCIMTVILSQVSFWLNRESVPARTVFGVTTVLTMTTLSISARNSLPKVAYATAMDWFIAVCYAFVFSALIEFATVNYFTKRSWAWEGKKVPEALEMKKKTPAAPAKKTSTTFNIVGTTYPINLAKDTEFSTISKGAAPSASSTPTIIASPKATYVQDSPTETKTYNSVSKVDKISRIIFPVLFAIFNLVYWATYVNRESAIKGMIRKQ

[4] = biological target: T2, GABA-A receptor; alpha-2/beta-3/gamma-2 (Homo sapiens, UniProt P18507+P28472+P47869); test: Binding affinity to GABAA alpha-2-beta-3-gamma-2 receptor
T2 sequence (P18507 whole entry): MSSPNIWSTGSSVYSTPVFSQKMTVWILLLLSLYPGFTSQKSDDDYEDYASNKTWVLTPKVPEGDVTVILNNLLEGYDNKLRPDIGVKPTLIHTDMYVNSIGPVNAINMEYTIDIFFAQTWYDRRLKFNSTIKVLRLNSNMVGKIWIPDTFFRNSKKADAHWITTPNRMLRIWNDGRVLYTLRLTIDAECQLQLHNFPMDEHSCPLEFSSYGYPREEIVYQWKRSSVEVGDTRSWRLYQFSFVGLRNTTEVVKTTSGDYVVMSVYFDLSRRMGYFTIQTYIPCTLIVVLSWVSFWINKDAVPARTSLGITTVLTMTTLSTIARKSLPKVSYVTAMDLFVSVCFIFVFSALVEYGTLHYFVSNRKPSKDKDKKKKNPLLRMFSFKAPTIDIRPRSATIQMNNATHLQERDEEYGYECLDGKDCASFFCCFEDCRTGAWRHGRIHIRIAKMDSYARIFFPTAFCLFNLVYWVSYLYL
T2 sequence (P28472 whole entry): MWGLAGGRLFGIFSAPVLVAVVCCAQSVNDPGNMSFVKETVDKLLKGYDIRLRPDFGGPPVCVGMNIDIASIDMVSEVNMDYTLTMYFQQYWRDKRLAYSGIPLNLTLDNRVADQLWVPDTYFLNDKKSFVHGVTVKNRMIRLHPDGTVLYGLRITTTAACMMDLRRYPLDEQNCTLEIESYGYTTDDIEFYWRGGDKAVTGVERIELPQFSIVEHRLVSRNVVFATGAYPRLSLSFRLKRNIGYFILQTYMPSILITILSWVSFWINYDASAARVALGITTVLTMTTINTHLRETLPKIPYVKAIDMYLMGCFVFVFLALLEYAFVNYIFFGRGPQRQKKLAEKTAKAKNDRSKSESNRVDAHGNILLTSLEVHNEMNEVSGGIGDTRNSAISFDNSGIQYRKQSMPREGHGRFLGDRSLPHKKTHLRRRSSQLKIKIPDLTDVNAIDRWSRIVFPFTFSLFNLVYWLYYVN
T2 sequence (P47869 whole entry): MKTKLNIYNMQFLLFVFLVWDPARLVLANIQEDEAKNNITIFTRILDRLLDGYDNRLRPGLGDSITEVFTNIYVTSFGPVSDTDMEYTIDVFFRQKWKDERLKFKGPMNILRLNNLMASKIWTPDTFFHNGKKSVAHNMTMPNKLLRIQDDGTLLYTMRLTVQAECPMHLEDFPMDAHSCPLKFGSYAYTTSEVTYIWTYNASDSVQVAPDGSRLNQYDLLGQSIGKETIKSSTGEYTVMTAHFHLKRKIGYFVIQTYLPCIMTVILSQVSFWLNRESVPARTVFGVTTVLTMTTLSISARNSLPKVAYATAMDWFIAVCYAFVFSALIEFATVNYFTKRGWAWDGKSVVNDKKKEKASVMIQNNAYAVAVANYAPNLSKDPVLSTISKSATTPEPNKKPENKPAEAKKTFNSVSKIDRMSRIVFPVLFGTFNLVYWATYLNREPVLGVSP

[5] = biological target: T3, GABA-A receptor; alpha-6/beta-3/gamma-2 (Homo sapiens, UniProt P18507+P28472+Q16445); test: Binding affinity to GABAA alpha-6-beta-3-gamma-2 receptor; assay type: protein-complex assay
[6] = biological target: T4, GABA-A receptor; alpha-5/beta-3/gamma-2 (Homo sapiens, UniProt P18507+P28472+P31644); test: Binding affinity to GABAA alpha-5-beta-3-gamma-2 receptor; assay type: protein-complex assay
T4 sequence (P18507 whole entry): T2 sequence (P18507 whole entry)
T4 sequence (P28472 whole entry): T2 sequence (P28472 whole entry)
T4 sequence (P31644 whole entry): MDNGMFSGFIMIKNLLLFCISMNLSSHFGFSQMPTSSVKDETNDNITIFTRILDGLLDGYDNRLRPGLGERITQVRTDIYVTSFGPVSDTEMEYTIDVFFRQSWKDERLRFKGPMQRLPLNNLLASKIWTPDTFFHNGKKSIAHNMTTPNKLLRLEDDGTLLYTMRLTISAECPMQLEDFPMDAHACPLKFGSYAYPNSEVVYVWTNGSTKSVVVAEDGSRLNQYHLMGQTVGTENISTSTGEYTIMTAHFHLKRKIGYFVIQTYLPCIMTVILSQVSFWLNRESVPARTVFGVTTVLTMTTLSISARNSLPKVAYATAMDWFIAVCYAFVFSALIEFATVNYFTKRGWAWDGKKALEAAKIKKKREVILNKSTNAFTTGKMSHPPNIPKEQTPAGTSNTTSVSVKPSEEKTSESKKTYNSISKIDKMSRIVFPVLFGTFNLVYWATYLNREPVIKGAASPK

[7] = biological target: T5, GABA A receptor alpha-4/beta-3/gamma-2 (Homo sapiens, UniProt P18507+P28472+P48169); test: Binding affinity to GABAA alpha-4-beta-3-gamma-2 receptor; assay type: protein-complex assay
[8] = biological target: T6, GABA-A receptor; alpha-1/beta-3/gamma-2 (Homo sapiens, UniProt P14867+P18507+P28472); test: Binding affinity to GABAA alpha-1-beta-3-gamma-2 receptor; assay type: protein-complex assay
T6 sequence (P14867 whole entry): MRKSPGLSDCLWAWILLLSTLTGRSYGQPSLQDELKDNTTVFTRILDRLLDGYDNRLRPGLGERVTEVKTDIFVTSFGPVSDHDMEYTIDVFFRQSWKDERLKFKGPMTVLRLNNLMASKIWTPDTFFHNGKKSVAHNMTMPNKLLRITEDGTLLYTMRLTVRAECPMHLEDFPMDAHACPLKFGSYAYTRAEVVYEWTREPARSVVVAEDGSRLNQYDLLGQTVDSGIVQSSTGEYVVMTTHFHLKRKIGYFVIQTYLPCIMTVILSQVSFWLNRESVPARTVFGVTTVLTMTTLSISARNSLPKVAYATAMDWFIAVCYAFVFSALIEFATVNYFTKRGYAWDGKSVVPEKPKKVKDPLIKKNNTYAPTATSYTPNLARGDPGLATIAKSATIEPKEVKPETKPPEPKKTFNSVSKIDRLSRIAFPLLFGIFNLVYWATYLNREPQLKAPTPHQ
T6 sequence (P18507 whole entry): T2 sequence (P18507 whole entry)
T6 sequence (P28472 whole entry): T2 sequence (P28472 whole entry)

[9] = biological target: T4, GABA-A receptor; alpha-5/beta-3/gamma-2; test: Activity at alpha-5-beta-3-gamma-2 GABAA receptor expressed in Xenopus oocytes assessed as inhibition in GABA-induced current by voltage clamp assay; assay type: cell-based, Oocyte
Procedure, shortened: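 cRNA-injected Xenopus oocytes (α5, β3 transcripts 0.0065 ng/nL, γ2 0.032 ng/nL; 50 nL), defolliculated after ≥36 h; two-electrode voltage clamp at −60 mV, room temperature, in Xenopus Ringer's pH 7.4. Ligand (1 µM; 0.1% DMSO final) preapplied 30 s, then coapplied with GABA at EC20 until peak; current change versus GABA alone.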

[10] = biological target: T2, GABA-A receptor; alpha-2/beta-3/gamma-2; test: Activity at alpha-2-beta-3-gamma-2 GABAA receptor expressed in Xenopus oocytes assessed as inhibition in GABA-induced current by voltage clamp assay; assay type: cell-based, Oocyte
Procedure, shortened: (§1)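 cRNA for alpha and beta3 subunits (0.0065 ng/nL) plus gamma2 (0.032 ng/nL) injected into Xenopus oocytes, 50 nL each, recorded after ≥36 h. Two-electrode voltage clamp at -60 mV, room temperature, in Xenopus Ringer's pH 7.4. Drug (final 0.1% DMSO) preapplied 30 s, then coapplied with GABA at about EC20 until peak. Current normalized to response without drug.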

[11] = biological target: T5, GABA A receptor alpha-4/beta-3/gamma-2; test: Activity at alpha-4-beta-3-gamma-2 GABAA receptor expressed in Xenopus oocytes assessed as inhibition in GABA-induced current by voltage clamp assay; assay type: cell-based, Oocyte; procedure, shortened: as §1
[12] = biological target: T6, GABA-A receptor; alpha-1/beta-3/gamma-2; test: Activity at GABAA alpha-1-beta-3-gamma-2 receptor expressed in Xenopus oocytes assessed as inhibition of GABA-induced current by voltage clamp assay; assay type: cell-based, Oocyte; procedure, shortened: as §1
[13] = biological target: T3, GABA-A receptor; alpha-6/beta-3/gamma-2; test: Activity at alpha-6-beta-3-gamma-2 GABAA receptor expressed in Xenopus oocytes assessed as inhibition in GABA-induced current by voltage clamp assay; assay type: cell-based, Oocyte; procedure, shortened: as §1

T5 sequence (P48169 whole entry, one chain of several): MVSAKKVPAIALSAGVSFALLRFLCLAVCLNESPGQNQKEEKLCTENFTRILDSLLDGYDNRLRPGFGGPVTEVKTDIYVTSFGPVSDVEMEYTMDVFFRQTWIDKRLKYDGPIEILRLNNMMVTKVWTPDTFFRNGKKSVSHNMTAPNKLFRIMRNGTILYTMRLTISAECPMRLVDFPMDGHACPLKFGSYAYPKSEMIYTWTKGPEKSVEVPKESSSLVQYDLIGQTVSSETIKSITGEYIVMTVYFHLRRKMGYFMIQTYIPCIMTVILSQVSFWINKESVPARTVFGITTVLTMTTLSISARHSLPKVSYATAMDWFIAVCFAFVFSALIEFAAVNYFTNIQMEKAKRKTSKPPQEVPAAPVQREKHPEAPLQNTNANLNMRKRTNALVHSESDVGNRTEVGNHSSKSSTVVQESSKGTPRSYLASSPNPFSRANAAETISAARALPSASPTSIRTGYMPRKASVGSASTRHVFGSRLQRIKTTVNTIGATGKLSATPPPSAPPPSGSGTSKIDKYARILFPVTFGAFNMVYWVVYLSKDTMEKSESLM
T3 sequence (Q16445 whole entry, one chain of several): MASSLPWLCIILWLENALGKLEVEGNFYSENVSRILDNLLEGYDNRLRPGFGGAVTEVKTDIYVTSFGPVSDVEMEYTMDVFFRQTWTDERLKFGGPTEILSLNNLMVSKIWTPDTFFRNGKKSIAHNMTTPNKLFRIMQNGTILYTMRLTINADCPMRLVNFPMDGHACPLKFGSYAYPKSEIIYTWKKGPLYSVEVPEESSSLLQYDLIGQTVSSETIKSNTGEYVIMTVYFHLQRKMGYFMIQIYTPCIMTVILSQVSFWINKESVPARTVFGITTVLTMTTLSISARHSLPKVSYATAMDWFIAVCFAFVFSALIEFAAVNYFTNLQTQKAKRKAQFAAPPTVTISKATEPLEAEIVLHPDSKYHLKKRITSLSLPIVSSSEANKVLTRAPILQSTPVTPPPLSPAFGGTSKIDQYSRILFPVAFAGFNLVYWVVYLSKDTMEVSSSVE

C#Cc1ccc2c(c1)C(c1ccccc1)=N[C@H](C)c1c(C(=O)OCC)ncn1-2
Activity (Mus musculus [1]): Active | Activity (Mus musculus [2]): 1026

CN1CC2C(C(=O)OC(C)(C)C)=NCN2c2ccc(C#C[Si](C)(C)C)cc2C1=O (stereo not drawn)
pKi [3]: 6.59 | pKi [4]: 6.84 | pKi [5]: 7.23 | pKi [6]: 8.58 | pKi [7]: 8.58 | pKi [8]: 6.71

C#Cc1ccc2c(c1)C(=O)N(C)Cc1c(C(=O)OC(C)(C)C)ncn1-2
pEC50 [9]: 5.01 | pEC50 [10]: 4.02 | pEC50 [11]: 3.49 | pEC50 [12]: 4.13 | pEC50 [13]: 4.29
